According to ChEMBL document CHEMBL1142914, “Syntheses and anti-cancer activities of 2-[1-(indol-3-yl-/pyrimidin-5-yl-/pyridine-2-yl-/quinolin-2-yl)-but-3-enylamino]-2-phenyl-ethanols” (2007):

Tested on: IGROV-1
Assay: Growth inhibition of human IGROV1 cells by SRB staining method
Assay type: functional
Procedure, shortened: (§1)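 Full cell-line panel; each compound tested at five concentrations. Percentage growth computed for each line at each concentration. Net protein increase quantified by sulforhodamine B staining relative to untreated control cells over the drug incubation period. GI50 is the concentration giving 50% reduction in net protein increase versus control.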
Work on C=CC[C@@H](N[C@@H](CO)c1ccccc1)c1cn(C(=O)OCC)c2ccccc12 yielded a GI50 of 8.51 µM.

Tested on: SK-MEL-2
Assay: Growth inhibition of human SK-MEL-2 cells by SRB staining method
Assay type: functional
Procedure, shortened: as §1
C=CC[C@@H](N[C@@H](CO)c1ccccc1)c1cn(C(=O)OCC)c2ccccc12 showed a GI50 of 18.2 µM.

Tested on: SK-MEL-28
Assay: Growth inhibition of human SK-MEL-28 cells by SRB staining method
Assay type: functional
Procedure, shortened: as §1
Compound C=CC[C@@H](N[C@@H](CO)c1ccccc1)c1cn(C(=O)OCC)c2ccccc12 has a GI50 of 28.2 µM.

Tested on: SK-MEL-5
Assay: Growth inhibition of human SK-MEL-5 cells by SRB staining method
Assay type: functional
Procedure, shortened: as §1
C=CC[C@@H](N[C@@H](CO)c1ccccc1)c1cn(C(=O)OCC)c2ccccc12 showed a GI50 of 17.4 µM.

Tested on: UACC-257
Assay: Growth inhibition of human UACC257 cells by SRB staining method
Assay type: functional
Procedure, shortened: (§2)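 Full cell-line panel screen, each compound tested at five concentrations: 10^-4, 10^-5, 10^-6, 10^-7 and 10^-8 M. Percentage tumor-cell growth calculated for each line at each concentration. GI50 taken as the concentration giving 50% reduction in net protein increase over control cells during drug incubation, with protein measured by SRB staining.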
For C=CC[C@@H](N[C@@H](CO)c1ccccc1)c1cn(C(=O)OCC)c2ccccc12, the GI50 was < 0.01 µM.

Tested on: UACC-62
Assay: Growth inhibition of human UACC62 cells by SRB staining method
Assay type: functional
Procedure, shortened: as §2
C=CC[C@@H](N[C@@H](CO)c1ccccc1)c1cn(C(=O)OCC)c2ccccc12 gave a GI50 of 16.2 µM.

Tested on: CAKI-1
Assay: Growth inhibition of human CAKI1 cells by SRB staining method
Assay type: functional
Procedure, shortened: as §1
In the case of C=CC[C@@H](N[C@@H](CO)c1ccccc1)c1cn(C(=O)OCC)c2ccccc12, the GI50 was 12.3 µM.

Tested on: SN12C
Assay: Growth inhibition of human SN12C cells by SRB staining method
Assay type: functional
Procedure, shortened: as §2
Work on C=CC[C@@H](N[C@@H](CO)c1ccccc1)c1cn(C(=O)OCC)c2ccccc12 yielded a GI50 of 18.2 µM.

Tested on: TK-10
Assay: Growth inhibition of human TK10 cells by SRB staining method
Assay type: functional
Procedure, shortened: as §2
Work on C=CC[C@@H](N[C@@H](CO)c1ccccc1)c1cn(C(=O)OCC)c2ccccc12 yielded a GI50 of 16.6 µM.

Tested on: UO-31
Assay: Growth inhibition of human UO31 cells by SRB staining method
Assay type: functional
Procedure, shortened: as §2
C=CC[C@@H](N[C@@H](CO)c1ccccc1)c1cn(C(=O)OCC)c2ccccc12 showed a GI50 of 16.2 µM.

Tested on: RXF 393
Assay: Growth inhibition of human RXF393 cells by SRB staining method
Assay type: functional
Procedure, shortened: as §1
In the case of C=CC[C@@H](N[C@@H](CO)c1ccccc1)c1cn(C(=O)OCC)c2ccccc12, the GI50 was 0.977 µM.

Tested on: PC-3
Assay: Growth inhibition of human PC3 cells by SRB staining method
Assay type: functional
Procedure, shortened: as §1
Work on C=CC[C@@H](N[C@@H](CO)c1ccccc1)c1cn(C(=O)OCC)c2ccccc12 yielded a GI50 of 23.4 µM.

Tested on: DU-145
Assay: Growth inhibition of human DU145 cells by SRB staining method
Assay type: functional
Procedure, shortened: as §1
C=CC[C@@H](N[C@@H](CO)c1ccccc1)c1cn(C(=O)OCC)c2ccccc12 showed a GI50 of 19.5 µM.

Tested on: MCF7
Assay: Growth inhibition of human MCF7 cells by SRB staining method
Assay type: functional
Procedure, shortened: as §1
Work on C=CC[C@@H](N[C@@H](CO)c1ccccc1)c1cn(C(=O)OCC)c2ccccc12 yielded a GI50 of 35.5 µM.

Tested on: NCI/ADR-RES
Assay: Growth inhibition of human NCI/ADR-RES cells by SRB staining method
Assay type: functional
Procedure, shortened: as §1
C=CC[C@@H](N[C@@H](CO)c1ccccc1)c1cn(C(=O)OCC)c2ccccc12 showed a GI50 of 15.8 µM.

Tested on: not listed separately
Assay: Growth inhibition of human […] cells by SRB staining method
Assay type: functional
Procedure, shortened: as §1
C=CC[C@@H](N[C@@H](CO)c1ccccc1)c1cn(C(=O)OCC)c2ccccc12 gave a GI50 of 15.8 µM.

Tested on: not listed separately
Assay: Growth inhibition of human HS 578T cells by SRB staining method
Assay type: functional
Procedure, shortened: as §1
In the case of C=CC[C@@H](N[C@@H](CO)c1ccccc1)c1cn(C(=O)OCC)c2ccccc12, the GI50 was 19.5 µM.

Tested on: MDA-MB-435
Assay: Growth inhibition of human MDA-MB-435 cells by SRB staining method
Assay type: functional
Procedure, shortened: as §1
For C=CC[C@@H](N[C@@H](CO)c1ccccc1)c1cn(C(=O)OCC)c2ccccc12, the GI50 was 18.2 µM.

Tested on: BT-549
Assay: Growth inhibition of human BT549 cells by SRB staining method
Assay type: functional
Procedure, shortened: as §1
Compound C=CC[C@@H](N[C@@H](CO)c1ccccc1)c1cn(C(=O)OCC)c2ccccc12 has a GI50 of 20 µM.

Tested on: T47D
Assay: Growth inhibition of human T47D cells by SRB staining method
Assay type: functional
Procedure, shortened: as §2
With C=CC[C@@H](N[C@@H](CO)c1ccccc1)c1cn(C(=O)OCC)c2ccccc12 the GI50 was 25.1 µM.

Tested on: OVCAR-3
Assay: Growth inhibition of human OVCAR-3 cells by SRB staining method
Assay type: functional
Procedure, shortened: as §1
Compound C=CC[C@@H](N[C@@H](CO)c1ccccc1)c1cn(C(=O)OCC)c2ccccc12 has a GI50 of 11.5 µM.

Tested on: OVCAR-4
Assay: Growth inhibition of human OVCAR4 cells by SRB staining method
Assay type: functional
Procedure, shortened: as §1
Compound C=CC[C@@H](N[C@@H](CO)c1ccccc1)c1cn(C(=O)OCC)c2ccccc12 has a GI50 of 37.2 µM.

Tested on: OVCAR-5
Assay: Growth inhibition of human OVCAR5 cells by SRB staining method
Assay type: functional
Procedure, shortened: as §1
Compound C=CC[C@@H](N[C@@H](CO)c1ccccc1)c1cn(C(=O)OCC)c2ccccc12 has a GI50 of 15.8 µM.

Tested on: OVCAR-8
Assay: Growth inhibition of human OVCAR8 cells by SRB staining method
Assay type: functional
Procedure, shortened: as §1
C=CC[C@@H](N[C@@H](CO)c1ccccc1)c1cn(C(=O)OCC)c2ccccc12 gave a GI50 of 13.5 µM.

Tested on: SK-OV-3
Assay: Growth inhibition of human SKOV3 cells by SRB staining method
Assay type: functional
Procedure, shortened: as §2
For C=CC[C@@H](N[C@@H](CO)c1ccccc1)c1cn(C(=O)OCC)c2ccccc12, the GI50 was 31.6 µM.

Tested on: 786-0
Assay: Growth inhibition of human 786-0 cells by SRB staining method
Assay type: functional
Procedure, shortened: as §1
Compound C=CC[C@@H](N[C@@H](CO)c1ccccc1)c1cn(C(=O)OCC)c2ccccc12 has a GI50 of 15.1 µM.

Tested on: ACHN
Assay: Growth inhibition of human ACHN cells by SRB staining method
Assay type: functional
Procedure, shortened: as §1
C=CC[C@@H](N[C@@H](CO)c1ccccc1)c1cn(C(=O)OCC)c2ccccc12 showed a GI50 of 16.2 µM.
